The record followed here is ChEMBL document CHEMBL3580618, “New trisubstituted 1,2,4-triazoles as ghrelin receptor antagonists” (Bioorg Med Chem Lett, 2015).

By IC50 is commonly meant the point on the concentration scale where inhibition reaches its midpoint.

Data set [1] deals with T1, Growth hormone secretagogue receptor type 1 (Homo sapiens, UniProt Q92847). Put plainly: Displacement of 125I-[His9]-ghrelin from human GHSR1a expressed in LLC-PK1 cells by competitive binding assay. It counts as cell-based. (Displacement assays read how much labelled ligand stays bound in the presence of the test substance.)
Data set [2] has as its target T1, Growth hormone secretagogue receptor type 1. In words: Antagonist activity at human GSHR1a expressed in mouse LTK cells assessed as inhibition of ghrelin-induced reporter gene expression after 6 hrs by CRE/luciferase reporter gene assay. It counts as functional, cell-based. The method in brief: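 Mouse LTK cells stably expressing human GHS-R1a with luciferase reporter under CRE elements and CMV minimal promoter. Cells incubated 6 h with 1 µM rolipram, test compound at various concentrations and saturating ghrelin. Cells then lysed and bioluminescence read. % inhibition: ghrelin-treated cells = 0%, untreated cells = 100%. Quadruplicate points. IC50 from one experiment for weaker compounds, mean of at least two experiments for nanomolar ones.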
For orientation: Reporter assays use an easily measured gene product as a stand-in for the process of interest.

Data set [3] has the same target. Put plainly: Antagonist activity at GHSR1a (unknown origin) assessed as inhibition of ghrelin-induced intracellular calcium mobilization. It counts as functional, cell-based. A digest of the protocol:
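GHS-R1a-expressing cells; [Ca2+]i mobilization read. Compounds failing to raise calcium above 10% of maximal response (100% = 10^-7 M ghrelin) at 10^-5 M were treated as antagonists. […] One experiment, mean points from quadruplicate measurements.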
A general note: A change in cytosolic calcium serves as a functional read-out for many receptors and channels.

The nature of data set [4]: Retention time of the compound by HPLC analysis. It counts as physicochemical.
Data set [5] is described as follows: Retention time of the compound by LC-MS analysis. It counts as physicochemical.

T1 sequence (Q92847 whole entry): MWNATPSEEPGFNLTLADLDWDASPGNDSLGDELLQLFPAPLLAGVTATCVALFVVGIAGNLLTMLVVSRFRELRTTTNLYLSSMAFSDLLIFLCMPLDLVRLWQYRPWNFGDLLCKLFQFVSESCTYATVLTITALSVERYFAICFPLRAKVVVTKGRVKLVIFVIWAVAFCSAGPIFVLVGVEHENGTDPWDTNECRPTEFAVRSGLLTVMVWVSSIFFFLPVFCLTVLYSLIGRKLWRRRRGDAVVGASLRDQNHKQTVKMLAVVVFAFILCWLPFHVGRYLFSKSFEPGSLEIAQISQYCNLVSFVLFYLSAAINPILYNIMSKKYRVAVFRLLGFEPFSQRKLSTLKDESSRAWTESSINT

As to `COc1ccc(Cn2c(CCc3ccccc3)nnc2[C@@H](Cc2c[nH]c3ccccc23)NC(=O)c2cccc(OC)n2)cc1`, the results for the IC50 in data set [1], in data set [2] and in data set [3] were 2 nM, 9 nM and 7.8 nM, respectively. Further, the values for the Retention_time in data set [4] and in data set [5] were 1.86 min and 1.76 min, respectively.
Regarding `COc1ccc(Cn2c(CCc3ccccc3)nnc2[C@@H](Cc2c[nH]c3ccccc23)NC(=O)c2ncccc2O)cc1`, the IC50 is 240 nM in data set [1], 108 nM in data set [2] and 165 nM in data set [3]. Besides, the Retention_time in data set [4] is 1.86 min; in data set [5] it was 1.82 min.
On the same counts, the results for `COc1ccc(Cn2c(CCc3ccccc3)nnc2[C@@H](Cc2c[nH]c3ccccc23)NC(=O)c2ncc(F)cc2F)cc1` are 4 nM, 2.8 nM, 4.6 nM, 1.82 min and 1.65 min.
On the same counts, the results for `COc1ccc(Cn2c(CCc3ccccc3)nnc2[C@@H](Cc2c[nH]c3ccccc23)NC(=O)c2cccc(N)n2)cc1` are 6 nM, 21 nM, 25 nM, 1.55 min and 1.5 min.
The matching figures for `COc1ccc(Cn2c(CCc3ccccc3)nnc2[C@@H](Cc2c[nH]c3ccccc23)NC(=O)c2cccc(C)n2)cc1`: 3.4 nM, 7.5 nM, 5.4 nM, 1.82 min and 1.74 min.
On to `COc1ccc(Cn2c(CCc3ccccc3)nnc2[C@@H](Cc2c[nH]c3ccccc23)NC(=O)c2cccnc2N)cc1`, for which the IC50 stood at 380 nM in data set [1], 427 nM in data set [2] and 671 nM in data set [3]. For the same molecule, the Retention_time in data set [4] came to 1.58 min; in data set [5], 1.35 min.
The matching figures for `COc1ccc(Cn2c(CCc3ccccc3)nnc2[C@@H](Cc2c[nH]c3ccccc23)NC(=O)c2cccc(F)n2)cc1`: 2 nM, 2.1 nM, 2.1 nM, 1.84 min and 1.67 min.
On to `COc1ccc(Cn2c(CCc3ccccc3)nnc2[C@@H](Cc2c[nH]c3ccccc23)NC(=O)c2ccccn2)cc1`, for which the values for the IC50 in data set [2] and in data set [3] were 6 nM and 4.5 nM, respectively.
In the case of `COc1ccc(Cn2c(CCc3ccccc3)nnc2[C@@H](Cc2c[nH]c3ccccc23)NC(=O)c2cccnc2)cc1`, the IC50 in data set [1] was determined as 122 nM; in data set [2], 411 nM; in data set [3] it was 337 nM. Further, the Retention_time in data set [4] was 1.61 min; in data set [5] it was 1.57 min.
On the same counts, the results for `COc1ccc(Cn2c(CCc3ccccc3)nnc2[C@@H](Cc2c[nH]c3ccccc23)NC(=O)c2cncc(Br)c2)cc1` are 84 nM, 222 nM, 88 nM, 1.85 min and 1.85 min.
The matching figures for `COc1ccc(Cn2c(CCc3ccccc3)nnc2[C@@H](Cc2c[nH]c3ccccc23)NC(=O)c2ccc(Cl)nc2)cc1`: 130 nM, 771 nM, 1010 nM, 1.8 min and 1.52 min.
For `COc1ccc(Cn2c(CCc3ccccc3)nnc2[C@H](N)Cc2c[nH]c3ccccc23)cc1`, the IC50 in data set [1] was greater than 1000 nM.
Take `COc1ccc(Cn2c(CCc3ccccc3)nnc2[C@@H](Cc2c[nH]c3ccccc23)NC(=O)c2cccc[n+]2[O-])cc1`: the IC50 came to 42 nM in data set [1], 79 nM in data set [2] and 112 nM in data set [3]. Besides, the Retention_time is 1.73 min in data set [4] and 1.59 min in data set [5].
The matching figures for `COc1ccc(Cn2c(CCc3ccccc3)nnc2[C@@H](Cc2c[nH]c3ccccc23)NC(=O)c2nccc3ccccc23)cc1`: 150 nM, 73 nM, 82 nM, 1.93 min and 1.85 min.
In the case of `COc1ccc(Cn2c(CCc3ccccc3)nnc2[C@@H](Cc2c[nH]c3ccccc23)NC(=O)c2ncccc2C(=O)c2ccccc2)cc1`, the IC50 in data set [1] was determined as 240 nM; in data set [2], 313 nM; in data set [3] it was 230 nM. In addition, the figures for the Retention_time in data set [4] and in data set [5] were 1.88 min and 1.83 min, respectively.
In the case of `COc1ccc(Cn2c(CCc3ccccc3)nnc2[C@@H](Cc2c[nH]c3ccccc23)NC(=O)c2cccnc2Br)cc1`, the IC50 worked out at 250 nM in data set [1], 193 nM in data set [2] and 510 nM in data set [3]. Moreover, the Retention_time in data set [4] was determined as 1.76 min; in data set [5], 1.66 min.
On the same counts, the results for `COc1ccc(Cn2c(CCc3ccccc3)nnc2[C@@H](Cc2c[nH]c3ccccc23)NC(=O)c2ccc(N3CCCC3)cn2)cc1` are 65 nM, 1210 nM, 2110 nM, 1.76 min and 1.8 min.
On to `COc1ccc(Cn2c(CCc3ccccc3)nnc2[C@@H](Cc2c[nH]c3ccccc23)NC(=O)c2ccncc2)cc1`, for which the IC50 in data set [1] is 220 nM; in data set [2], 828 nM.
Turning to `COc1ccc(Cn2c(CCc3ccccc3)nnc2[C@@H](Cc2c[nH]c3ccccc23)NC(=O)c2ncccc2F)cc1`, the figures for the IC50 in data set [1], in data set [2] and in data set [3] were 3 nM, 8.8 nM and 7 nM, respectively. Also, the Retention_time in data set [4] came to 1.73 min; in data set [5], 1.67 min.
The matching figures for `COc1ccc(Cn2c(CCc3ccccc3)nnc2[C@@H](Cc2c[nH]c3ccccc23)NC(=O)c2cc3ccccc3cn2)cc1`: 100 nM, 126 nM, 404 nM, 1.9 min and 1.87 min.
